We go through 72 compounds from ChEMBL document CHEMBL1765010, “Reversible competitive α-ketoheterocycle inhibitors of fatty acid amide hydrolase containing additional conformational constraints in the acyl side chain: orally active, long-acting analgesics” (J Med Chem, 2011).

The structures appear in SMILES notation.

Molecular target in one assay: not listed separately
The assay can be described thus: Inhibition of full-length human FAAH expressed in COS-7 cells assessed as [14C]-labeled oleamide to oleic acid conversion. Type of assay: cell-based.
Settings: not given
An outline of the steps:
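Substrate 20 μM 14C-oleamide; three inhibitor concentrations. Reaction stopped in 0.1 N HCl at three time points, extracted with EtOAc and read by TLC.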
One may read the Ki as the equilibrium dissociation constant of an inhibitor or competing ligand from its target. Take `O=C(c1ncco1)C1CCc2cc(OCc3ccccc3)ccc2C1` (racemic): the Ki was more than 10000 nM. On the same count and under the same terms, in the case of `O=C(c1ncco1)C1Cc2ccc(OCc3ccccc3)cc2C1` (racemic) it was more than 24 nM; in that of `COC(=O)c1cccc(-c2cnc(C(=O)C3Cc4ccc(OCc5ccccc5)cc4C3)o2)n1` (racemic), more than 10000 nM; in that of `COC(=O)c1cccc(-c2cnc(C(=O)C3CCc4cc(OCc5ccccc5)ccc4C3)o2)n1` (racemic), more than 10000 nM.

Another assay relates to Mus musculus. The assay can be described thus: Inhibition of FAAH in C57Bl/6J mouse brain assessed as increase of anandamide level at 30 mg/kg, ip after 1 hr relative to control. Type of assay: functional. Conditions: route intraperitoneal. The gist of the method:
(§1)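 Male C57Bl/6J mice (<6 months, 20–28 g) dosed i.p. at 30 mg/kg in 18:1:1 saline:ethanol:emulphor emulsion; brains taken 1 h later. One mouse in the initial screen, 3 per group in the follow-up. Brain homogenized in CHCl3:MeOH:Tris pH 8.0 with deuterated lipid standards; organic extract quantified by reverse-phase C18 LC-ESI-MS/MS against vehicle controls.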
`O=C(c1ncc(-c2ccccn2)o1)C1Cc2ccc(Oc3ccccc3)cc2C1` (stereo not given): the “fold change (FC)” value stood at 3.

The subject of another assay is Mus musculus. The assay can be described thus: Inhibition of FAAH in C57Bl/6J mouse brain assessed as increase of N-palmitoyl ethanolamine level at 30 mg/kg, ip after 1 hr relative to control. It is filed as functional. Conditions: route intraperitoneal. The gist of the method:
as §1
For the compound `O=C(c1ncc(-c2ccccn2)o1)C1Cc2ccc(Oc3ccccc3)cc2C1` (stereo not given), the “fold change (FC)” value turned out to be 7.4.

For the next assay, the system named is Mus musculus. The assay can be described thus: Inhibition of FAAH in C57Bl/6J mouse brain assessed as increase of 2-arachidonoylglycerol level at 30 mg/kg, ip after 1 hr relative to control. Conditions: route intraperitoneal. It is filed as functional. An outline of the steps:
as §1
Consider `O=C(c1ncc(-c2ccccn2)o1)C1Cc2ccc(Oc3ccccc3)cc2C1` (stereo not given), for which the “fold change (FC)” value was found to be 0.8.

The next assay deals with Mus musculus. The assay can be described thus: Inhibition of FAAH in C57Bl/6J mouse brain assessed as increase of arachidonic acid level at 30 mg/kg, ip after 1 hr relative to control. The settings on record: route intraperitoneal. Type of assay: functional. An outline of the steps: as §1
`O=C(c1ncc(-c2ccccn2)o1)C1Cc2ccc(Oc3ccccc3)cc2C1` (stereo not given): the “fold change (FC)” value amounted to 0.9.

The next assay concerns the target T1, Fatty-acid amide hydrolase 1 (Rattus norvegicus, UniProt P97612).
T1 sequence (P97612 whole entry): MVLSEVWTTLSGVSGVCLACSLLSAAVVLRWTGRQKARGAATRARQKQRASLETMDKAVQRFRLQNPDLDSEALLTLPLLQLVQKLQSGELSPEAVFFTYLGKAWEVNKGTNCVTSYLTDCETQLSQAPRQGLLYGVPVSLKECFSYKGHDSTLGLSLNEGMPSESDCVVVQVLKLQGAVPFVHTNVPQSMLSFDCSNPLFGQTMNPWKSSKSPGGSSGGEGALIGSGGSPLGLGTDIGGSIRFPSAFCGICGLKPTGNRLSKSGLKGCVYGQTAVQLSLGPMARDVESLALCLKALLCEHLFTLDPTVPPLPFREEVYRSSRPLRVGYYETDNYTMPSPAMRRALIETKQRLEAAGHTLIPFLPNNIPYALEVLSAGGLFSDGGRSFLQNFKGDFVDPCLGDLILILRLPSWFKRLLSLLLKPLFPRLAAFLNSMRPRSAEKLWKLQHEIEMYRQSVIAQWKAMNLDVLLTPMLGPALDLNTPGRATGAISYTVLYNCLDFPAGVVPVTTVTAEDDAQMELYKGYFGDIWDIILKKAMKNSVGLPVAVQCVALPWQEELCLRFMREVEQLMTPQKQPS
The experiment in a line: Inhibition of rat FAAH expressed in E. coli assessed as [14C]-labeled oleamide to oleic acid conversion.
Settings: not given
Turning to `COC(=O)c1cccc(-c2cnc(C(=O)[C@@H]3CCc4cc(Oc5ccccc5)ccc4C3)o2)n1`, the Ki stood at 870 nM. Same read-out and setting: in the case of `COC(=O)c1cccc(-c2cnc(C(=O)[C@H]3CCc4cc(Oc5ccccc5)ccc4C3)o2)n1` it was 2.2 nM. Same read-out and setting: in the case of `O=C(O)c1cccc(-c2cnc(C(=O)[C@@H]3Cc4ccc(Oc5ccccc5)cc4C3)o2)n1` it was 550 nM; in that of `O=C(c1ncc(-c2ccccn2)o1)[C@H]1Cc2ccc(OCc3ccccc3)cc2C1`, 1.4 nM; in that of `O=C(O)c1cccc(-c2cnc(C(=O)[C@@H]3Cc4ccc(OCc5ccccc5)cc4C3)o2)n1`, 660 nM. Regarding `O=C(c1nnco1)[C@H]1CCc2cc(Oc3ccccc3)ccc2C1`, the Ki stood at 0.5 nM. On the same count and under the same terms, in the case of `O=C(c1nnc(-c2ccccn2)o1)[C@H]1CCc2cc(Oc3ccccc3)ccc2C1` it was 1 nM; in that of `COC(=O)c1cccc(-c2cnc(C(=O)[C@H]3CCc4cc(-c5ccccc5)ccc4C3)o2)n1`, 27 nM.

As for `O=C(c1ncc(-c2ccccn2)o1)[C@@H]1CCc2cc(Oc3ccccc3)ccc2C1`, the Ki came to 290 nM. Regarding `O=C(O)c1cccc(-c2cnc(C(=O)C3Cc4ccc(-c5ccccc5)cc4C3)o2)n1` (racemic), the Ki stood at 57 nM. In the case of `O=C(c1ncco1)[C@@H]1CCc2cc(Oc3ccccc3)ccc2C1`, the Ki amounted to 410 nM. Turning to `O=C(c1ncco1)[C@@H]1CCc2ccccc2C1`, the Ki was 12000 nM.

As to `O=C(c1ncc(-c2ccccn2)o1)[C@H]1Cc2ccc(-c3ccccc3)cc2C1`, the Ki came out at 1.9 nM. The same measure, in the same setting: in the case of `O=C(c1ncc(-c2ccccn2)o1)[C@@H]1Cc2ccc(-c3ccccc3)cc2C1` it was 600 nM; in that of `O=C(c1nnc(-c2ccccn2)o1)[C@@H]1CCc2cc(Oc3ccccc3)ccc2C1`, 6.3 nM; in that of `COC(=O)c1cnc(C(=O)[C@H]2CCc3cc(OCc4ccccc4)ccc3C2)o1`, 2.9 nM. On to `O=C(c1ncco1)[C@H]1CCc2cc(OCc3ccccc3)ccc2C1`, for which the Ki was 6.1 nM. Take `O=C(c1ncc(-c2ccccn2)o1)[C@H]1CCc2cc(OCc3ccccc3)ccc2C1`: the Ki worked out at 3.2 nM. Still for that read-out and setting: in the case of `COC(=O)c1cnc(C(=O)[C@@H]2CCc3cc(OCc4ccccc4)ccc3C2)o1` it was 53 nM. Still for that read-out and setting: in the case of `COC(=O)c1nnc(C(=O)[C@@H]2CCc3cc(Oc4ccccc4)ccc3C2)o1` it was 1.6 nM; in that of `COC(=O)c1nnc(C(=O)[C@H]2CCc3cc(Oc4ccccc4)ccc3C2)o1`, 1.5 nM.

Consider `O=C(c1ncco1)[C@H]1CCc2cc(-c3ccccc3)ccc2C1`, for which the Ki was determined as 57 nM. `O=C(c1ncco1)[C@H]1CCc2ccccc2C1`: the Ki was determined as 5100 nM. Same read-out and setting: in the case of `O=C(c1ncco1)[C@@H]1Cc2ccc(Oc3ccccc3)cc2C1` it was 200 nM. Same read-out and setting: in the case of `O=C(c1ncco1)[C@H]1Cc2ccc(-c3ccccc3)cc2C1` it was 27 nM. Still for that read-out and setting: in the case of `COC(=O)c1cccc(-c2cnc(C(=O)[C@H]3Cc4ccc(OCc5ccccc5)cc4C3)o2)n1` it was 5.8 nM; in that of `O=C(c1ncco1)[C@H]1CCc2cc(Oc3ccccc3)ccc2C1`, 2.2 nM; in that of `N#Cc1cnc(C(=O)[C@H]2CCc3cc(-c4ccccc4)ccc3C2)o1`, 3.4 nM. As to `O=C(c1ncc(-c2ccccn2)o1)[C@H]1CCc2cc(-c3ccccc3)ccc2C1`, the Ki was 7.2 nM.

With `O=C(c1ncc(-c2ccccn2)o1)[C@@H]1Cc2ccc(Oc3ccccc3)cc2C1`, the inhibition constant Ki stood at 42 nM. In the case of `O=C(c1ncc(-c2ccccn2)o1)[C@H]1Cc2ccc(Oc3ccccc3)cc2C1`, the Ki was determined as 2.1 nM. The same measure, in the same setting: in the case of `N#Cc1cnc(C(=O)[C@H]2CCc3cc(OCc4ccccc4)ccc3C2)o1` it was 3.2 nM; in that of `O=C(c1ncc(-c2ccccn2)o1)[C@@H]1CCc2cc(-c3ccccc3)ccc2C1`, 240 nM. On the same count and under the same terms, in the case of `O=C(c1ncc(I)o1)C1CCc2cc(OCc3ccccc3)ccc2C1` (racemic) it was 8 nM; in that of `COC(=O)c1cccc(-c2cnc(C(=O)[C@@H]3CCc4cc(-c5ccccc5)ccc4C3)o2)n1`, 700 nM. Same read-out and setting: in the case of `COC(=O)c1cnc(C(=O)[C@H]2CCc3cc(-c4ccccc4)ccc3C2)o1` it was 55 nM. `COC(=O)c1cccc(-c2cnc(C(=O)[C@@H]3CCc4cc(OCc5ccccc5)ccc4C3)o2)n1`: the Ki was 4500 nM. Take `O=C(O)c1cccc(-c2cnc(C(=O)[C@@H]3CCc4cc(OCc5ccccc5)ccc4C3)o2)n1`: the Ki was determined as 740 nM. The same measure, in the same setting: in the case of `O=C(c1ncc(-c2ccccn2)o1)[C@@H]1Cc2ccc(OCc3ccccc3)cc2C1` it was 110 nM; in that of `O=C(O)c1cccc(-c2cnc(C(=O)[C@@H]3CCc4cc(-c5ccccc5)ccc4C3)o2)n1`, 500 nM; in that of `N#Cc1cnc(C(=O)[C@@H]2CCc3cc(-c4ccccc4)ccc3C2)o1`, 62 nM. The same measure, in the same setting: in the case of `COC(=O)c1cnc(C(=O)[C@@H]2CCc3cc(Oc4ccccc4)ccc3C2)o1` it was 59 nM. For the compound `N#Cc1cnc(C(=O)[C@@H]2CCc3cc(Oc4ccccc4)ccc3C2)o1`, the Ki amounted to 54 nM.

As for `O=C(c1ncc(I)o1)[C@H]1CCc2cc(OCc3ccccc3)ccc2C1`, the Ki amounted to 4.1 nM.

On to `O=C(O)c1cccc(-c2cnc(C(=O)[C@H]3CCc4cc(OCc5ccccc5)ccc4C3)o2)n1`, for which the inhibitory constant (Ki) is 34 nM. Still for that read-out and setting: in the case of `O=C(c1ncc(I)o1)[C@@H]1CCc2cc(OCc3ccccc3)ccc2C1` it was 700 nM; in that of `O=C(c1ncco1)[C@H]1Cc2ccc(Oc3ccccc3)cc2C1`, 10 nM. As to `COC(=O)c1cccc(-c2cnc(C(=O)C3Cc4ccc(-c5ccccc5)cc4C3)o2)n1` (racemic), the Ki stood at 6.2 nM. Same read-out and setting: in the case of `O=C(c1ncc(-c2ccccn2)o1)[C@@H]1CCc2cc(OCc3ccccc3)ccc2C1` it was 300 nM; in that of `O=C(c1ncc(-c2ccccn2)o1)[C@H]1CCc2ccccc2C1`, 430 nM. As for `COC(=O)c1cnc(C(=O)[C@@H]2CCc3cc(-c4ccccc4)ccc3C2)o1`, the Ki worked out at 1400 nM. Regarding `O=C(c1nnco1)[C@@H]1CCc2cc(Oc3ccccc3)ccc2C1`, the Ki was found to be 1.4 nM. On the same count and under the same terms, in the case of `N#Cc1cnc(C(=O)[C@H]2CCc3cc(Oc4ccccc4)ccc3C2)o1` it was 1.3 nM; in that of `O=C(c1ncco1)[C@@H]1CCc2cc(-c3ccccc3)ccc2C1`, 460 nM; in that of `O=C(O)c1cccc(-c2cnc(C(=O)[C@H]3Cc4ccc(Oc5ccccc5)cc4C3)o2)n1`, 71 nM. Same read-out and setting: in the case of `O=C(c1ncco1)[C@@H]1CCc2cc(OCc3ccccc3)ccc2C1` it was 87 nM; in that of `O=C(c1ncc(-c2ccccn2)o1)[C@@H]1CCc2ccccc2C1`, 3200 nM; in that of `N#Cc1cnc(C(=O)[C@@H]2CCc3cc(OCc4ccccc4)ccc3C2)o1`, 120 nM.

In the case of `O=C(c1ncco1)[C@@H]1Cc2ccc(-c3ccccc3)cc2C1`, the Ki came to 140 nM. The same measure, in the same setting: in the case of `COC(=O)c1cccc(-c2cnc(C(=O)[C@H]3CCc4cc(OCc5ccccc5)ccc4C3)o2)n1` it was 18 nM; in that of `O=C(O)c1cccc(-c2cnc(C(=O)[C@H]3Cc4ccc(OCc5ccccc5)cc4C3)o2)n1`, 51 nM.

On to `COC(=O)c1cccc(-c2cnc(C(=O)[C@H]3Cc4ccc(Oc5ccccc5)cc4C3)o2)n1`, for which the Ki worked out at 98 nM.

As for `COC(=O)c1cccc(-c2cnc(C(=O)[C@@H]3Cc4ccc(Oc5ccccc5)cc4C3)o2)n1`, the Ki came to 790 nM. As to `O=C(O)c1cccc(-c2cnc(C(=O)[C@@H]3CCc4cc(Oc5ccccc5)ccc4C3)o2)n1`, the Ki was 220 nM. The same measure, in the same setting: in the case of `O=C(O)c1cccc(-c2cnc(C(=O)[C@H]3CCc4cc(-c5ccccc5)ccc4C3)o2)n1` it was 39 nM; in that of `COC(=O)c1cnc(C(=O)[C@H]2CCc3cc(Oc4ccccc4)ccc3C2)o1`, 5.4 nM. The same measure, in the same setting: in the case of `COC(=O)c1cccc(-c2cnc(C(=O)[C@@H]3Cc4ccc(OCc5ccccc5)cc4C3)o2)n1` it was 130 nM.
